Key:
[1] = molecular target: T1, Muscarinic acetylcholine receptor M4 (Homo sapiens) (UniProt P08173); assay: Positive allosteric modulation of human muscarinic acetylcholine M4/Gqi5 receptor expressed in CHO cells in presence of acetylcholine at EC20 concentration by calcium mobilization assay relative to control; assay type: functional, cell-based
T1 sequence (whole entry): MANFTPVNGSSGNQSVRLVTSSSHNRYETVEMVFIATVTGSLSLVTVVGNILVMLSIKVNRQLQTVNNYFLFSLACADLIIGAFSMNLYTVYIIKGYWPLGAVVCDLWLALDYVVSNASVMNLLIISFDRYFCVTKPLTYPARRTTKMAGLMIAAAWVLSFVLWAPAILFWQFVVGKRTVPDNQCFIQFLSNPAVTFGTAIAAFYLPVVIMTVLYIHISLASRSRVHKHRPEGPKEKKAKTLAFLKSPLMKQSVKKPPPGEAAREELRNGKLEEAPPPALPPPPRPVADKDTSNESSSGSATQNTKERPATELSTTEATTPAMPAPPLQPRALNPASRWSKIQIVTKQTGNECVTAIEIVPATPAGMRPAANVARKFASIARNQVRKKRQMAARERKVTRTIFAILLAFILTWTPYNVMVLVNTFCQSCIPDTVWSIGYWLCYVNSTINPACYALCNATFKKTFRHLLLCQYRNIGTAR
Summary of the method: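 CHO cells stably expressing human M4 with a chimeric Gq protein were tested by calcium mobilization in the presence of an EC20 fixed concentration of acetylcholine. EC50 values come from concentration-response curves. Efficacy is given as % of the maximal acetylcholine response. Each value is n = 1 independent experiment run in triplicate.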

[2] = molecular target: T2, Muscarinic acetylcholine receptor M4 (Homo sapiens, UniProt P08173); assay: Positive allosteric modulation of human muscarinic acetylcholine M4/Gqi5 receptor expressed in CHO cells in presence of acetylcholine at EC20 concentration by calcium mobilization assay; assay type: functional, cell-based
T2 sequence (P08173 whole entry): T1 sequence (whole entry)

[3] = Intrinsic clearance in rat liver microsomes; conditions: read-out: CLH
[4] = Intrinsic clearance in human liver microsomes; conditions: read-out: CLH
[5] = Brain to plasma partition coefficient, Kp of the compound in Sprague-Dawley rat at 0.2 mg/kg, iv measured at […]; assay type: ADME, organism-based; conditions: time 0.25 hrs
[6] = filed as positive allosteric modulator

Q: For Cc1cc(C)c2c(n1)sc1c(NCc3ccc4c(n3)CCC4)ncnc12, which %max [1] is on record?
A: Its %max is 30%.

Q: And the EC50 ([2]; read-out: EC50)?
A: The EC50 was 2560 nM.

Q: Which %max [1, 6] does the source give for Cc1cc(C)c2c(n1)sc1c(NCc3cnc(C)nc3)ncnc12 here?
A: The %max was 54%.

Q: What does the source list for Cc1cc(C)c2c(n1)sc1c(NC3CC(c4ccncc4)C3)ncnc12 (stereo not given)?
A: %max [1, 6]: 67%; EC50 ([2]; read-out: EC50): 341 nM

Q: With Cc1cc(C)c2c(n1)oc1c(NC3CCC3)ncnc12 as the compound, how does the %max [1, 6] read?
A: Its %max is 44%.

Q: Which results are given for Cc1cc(C)c2c(n1)sc1c(NCc3ccc(-n4ccnc4)nc3)ncnc12?
A: %max [1]: 34%; EC50 ([2]; read-out: EC50): 1560 nM

Q: With Cc1cc(C)c2c(n1)sc1c(NCc3ccc4sccc4c3)ncnc12 as the compound, how does the EC50 ([2]; cho) read?
A: Its EC50 is “Not Active”.

Q: Which %max [1, 6] does the source give for Cc1cc(C)c2c(n1)sc1c(NCc3ccc4c(c3)COC4)ncnc12 here?
A: Its %max is 41%.

Q: And the EC50 ([2]; read-out: EC50)?
A: The EC50 was 1140 nM.

Q: For Cc1cc(C)c2c(n1)oc1c(NCc3ccc(C(C)(C)O)cc3)ncnc12, which EC50 ([2]; cho) is on record?
A: Its EC50 is “Not Active”.

Q: With Cc1cc(C)c2c(n1)sc1c(NC3CCC3)nccc12 as the compound, how does the predicted hepatic clearance [3] read?
A: Its predicted hepatic clearance is 69 mL/min/kg.

Q: What about the predicted hepatic clearance [4] of the same compound?
A: Its predicted hepatic clearance is 20 mL/min/kg.

Q: And the %max [1, 6]?
A: The %max was 90%.

Q: What about the Kp [5] of the same compound?
A: The Kp was 10.4.

Q: With Cc1cc(C)c2c(n1)sc1c(C)ncnc12 as the compound, how does the %max [1, 6] read?
A: Its %max is 58%.

Q: Which EC50 ([2]; cho) does the source give for Cc1cc(C)c2c(n1)sc1c(NCc3ccc(C(F)(F)F)cn3)ncnc12 here?
A: Its EC50 is “Not Active”.

Q: For Cc1cc(C)c2c(n1)sc1c(NCc3ccc(F)c(Cl)c3)ncnc12, which EC50 ([2]; cho) is on record?
A: Its EC50 is “Not Active”.

Q: With COc1ccc(CNc2ncnc3c2oc2nc(C)cc(C)c23)cc1F as the compound, how does the EC50 ([2]; cho) read?
A: Its EC50 is “Not Active”.

Q: Which %max [1, 6] does the source give for Cc1cc(C)c2c(n1)sc1c(N3CC(F)(F)C3)ncnc12 here?
A: The %max was 69%.

Q: With Cc1cc(C)c2c(n1)sc1c(-c3nccs3)ncnc12 as the compound, how does the %max [1, 6] read?
A: Its %max is 62%.

Q: For Cc1cc(C)c2c(n1)sc1c(C3CCCCC3)ncnc12, which %max [1, 6] is on record?
A: The %max was 71%.

Q: Which predicted hepatic clearance [3] does the source give for Cc1cc(C)c2c(n1)sc1c(NCc3ccc(S(C)(=O)=O)cc3)ncnc12 here?
A: Its predicted hepatic clearance is 50 mL/min/kg.

Q: And the predicted hepatic clearance [4]?
A: Its predicted hepatic clearance is 12 mL/min/kg.

Q: What about the %max [1, 6] of the same compound?
A: Its %max is 42%.

Q: What about the Kp [5] of the same compound?
A: Its Kp is 0.45.

Q: Which %max [1, 6] does the source give for Cc1cc(C)c2c(n1)sc1c(NCc3ccc(OC(F)F)cc3)ncnc12 here?
A: Its %max is 45%.

Q: What about the EC50 ([2]; read-out: EC50) of the same compound?
A: The EC50 was 4010 nM.

Q: Which %max [1, 6] does the source give for COCC1CN(c2ncnc3c2sc2nc(C)cc(C)c23)C1 here?
A: Its %max is 50%.

Q: Which results are given for Cc1cc(C)c2c(n1)sc1c(C3CCOCC3)ncnc12?
A: %max [1, 6]: 99%; EC50 ([2]; read-out: EC50): 152 nM

Q: Which %max [1, 6] does the source give for Cc1cc(C)c2c(n1)sc1c(NCc3ccc(C(C)(C)O)cc3)ncnc12 here?
A: Its %max is 76%.

Q: With Cc1cc(C)c2c(n1)sc1c(NC3CN(c4ncc(C(F)(F)F)cn4)C3)nccc12 as the compound, how does the %max [1, 6] read?
A: The %max was 80%.

Q: Which results are given for Cc1cc(C)c2c(n1)sc1c(NCc3ccc(C(C)(C)O)cc3)nccc12?
A: predicted hepatic clearance [3]: 58 mL/min/kg; predicted hepatic clearance [4]: 15 mL/min/kg; %max [1, 6]: 101%; Kp [5]: 2.27

Q: Which results are given for Cc1cc(C)c2c(n1)sc1c(N3CCCC3)ncnc12?
A: predicted hepatic clearance [3]: 68 mL/min/kg; predicted hepatic clearance [4]: 18 mL/min/kg; %max [1, 6]: 67%; Kp [5]: 5.36

Q: With Cc1cc(C)c2c(n1)sc1c(NCc3ccc(C(C)(C)O)cc3F)ncnc12 as the compound, how does the %max [1, 6] read?
A: The %max was 74%.

Q: What about the EC50 ([2]; read-out: EC50) of the same compound?
A: The EC50 was 2320 nM.

Q: With Cc1cc(C)c2c(n1)sc1c(NCc3ccc(CN4CCOCC4)cc3)ncnc12 as the compound, how does the %max [1, 6] read?
A: The %max was 47%.

Q: And the EC50 ([2]; read-out: EC50)?
A: Its EC50 is 1110 nM.

Q: With Cc1cc(C)c2c(n1)sc1c(NCc3ccc(OC(F)(F)F)cc3)ncnc12 as the compound, how does the EC50 ([2]; cho) read?
A: Its EC50 is “Not Active”.

Q: Which %max [1, 6] does the source give for Cc1cc(C)c2c(n1)sc1c(NC3CCC3)ncnc12 here?
A: The %max was 76%.

Q: Which EC50 ([2]; cho) does the source give for Cc1cc(C)c2c(n1)oc1c(N3CCCC3)ncnc12 here?
A: The EC50 was “Not Active”.

Q: For Cc1cc(C)c2c(n1)sc1c(N(C)C)nccc12, which %max [1, 6] is on record?
A: The %max was 82%.

Q: For Cc1cc(C)c2c(n1)sc1c(NCc3ncc(F)cn3)ncnc12, which %max [1] is on record?
A: The %max was 30%.

Q: And the EC50 ([2]; read-out: EC50)?
A: The EC50 was > 10000 nM.

Q: For Cc1cc(C)c2c(n1)sc1c(C3CC3)ncnc12, which %max [1, 6] is on record?
A: Its %max is 62%.

Q: Which %max [1, 6] does the source give for COc1ccc(C2CC2Nc2ncnc3c2sc2nc(C)cc(C)c23)cc1 (stereo not given) here?
A: The %max was 61%.

Q: Which predicted hepatic clearance [3] does the source give for Cc1cc(C)c2c(n1)sc1c(C3CCN(C(=O)C4(C)CC4)CC3)ncnc12 here?
A: Its predicted hepatic clearance is 59 mL/min/kg.

Q: What about the predicted hepatic clearance [4] of the same compound?
A: The predicted hepatic clearance was 11 mL/min/kg.

Q: And the %max [1, 6]?
A: Its %max is 72%.

Q: And the Kp [5]?
A: Its Kp is 0.54.

Q: And the EC50 ([2]; read-out: EC50)?
A: Its EC50 is 234 nM.

Q: For COc1ccc(CNc2nccc3c2sc2nc(C)cc(C)c23)cc1F, which %max [1, 6] is on record?
A: The %max was 90%.

Q: For Cc1cc(C)c2c(n1)sc1c(N3CC4CC4C3)ncnc12 (stereo not given), which %max [1, 6] is on record?
A: Its %max is 75%.

Q: Which predicted hepatic clearance [3] does the source give for Cc1cc(C)c2c(n1)sc1c(N3CCC3)ncnc12 here?
A: The predicted hepatic clearance was 64 mL/min/kg.

Q: And the predicted hepatic clearance [4]?
A: The predicted hepatic clearance was 20 mL/min/kg.

Q: And the %max [1, 6]?
A: Its %max is 59%.

Q: What about the Kp [5] of the same compound?
A: Its Kp is 6.49.

Q: With Cc1cc(C)c2c(n1)sc1c(N3CC4(COC4)C3)ncnc12 as the compound, how does the predicted hepatic clearance [3] read?
A: Its predicted hepatic clearance is 63 mL/min/kg.

Q: What about the predicted hepatic clearance [4] of the same compound?
A: Its predicted hepatic clearance is 18 mL/min/kg.

Q: And the %max [1, 6]?
A: The %max was 84%.

Q: What about the Kp [5] of the same compound?
A: Its Kp is 4.47.

Q: For Cc1ccc(CNc2ncnc3c2sc2nc(C)cc(C)c23)c(F)c1, which EC50 ([2]; cho) is on record?
A: The EC50 was “Not Active”.

Q: With Cc1cc(C)c2c(n1)oc1c(NC3CN(c4cc(Cl)ncc4Cl)C3)ncnc12 as the compound, how does the %max [1, 6] read?
A: The %max was 49%.

Q: For Cc1cc(C)c2c(n1)sc1c(C3CCNCC3)ncnc12, which %max [1, 6] is on record?
A: Its %max is 44%.

Q: With Cc1cc(C)c2c(n1)sc1c(C3CCN(c4cncc(F)c4)CC3)ncnc12 as the compound, how does the EC50 ([2]; cho) read?
A: Its EC50 is “Not Active”.

Q: Which %max [1, 6] does the source give for Cc1cc(C)c2c(n1)sc1c(OCc3ccc(C(C)(C)O)cc3)ncnc12 here?
A: The %max was 40%.

Q: And the EC50 ([2]; read-out: EC50)?
A: Its EC50 is 8740 nM.

Q: For Cc1cc(C)c2c(n1)sc1c(N3CCCC3)nccc12, which predicted hepatic clearance [3] is on record?
A: Its predicted hepatic clearance is 68 mL/min/kg.

Q: What about the predicted hepatic clearance [4] of the same compound?
A: Its predicted hepatic clearance is 19 mL/min/kg.

Q: What about the %max [1, 6] of the same compound?
A: Its %max is 98%.

Q: And the Kp [5]?
A: Its Kp is 37.1.

Q: Which %max [1, 6] does the source give for Cc1cc(C)c2c(n1)sc1c(NC3CN(c4ncc(C(F)(F)F)cn4)C3)ncnc12 here?
A: Its %max is 52%.

Q: With Cc1cc(C)c2c(n1)oc1c(NC3CC3)ncnc12 as the compound, how does the %max [1, 6] read?
A: The %max was 64%.

Q: For Cc1cc(C)c2c(n1)sc1c(C3CCN(CC4CC4)CC3)ncnc12, which EC50 ([2]; cho) is on record?
A: The EC50 was “Not Active”.

Q: With Cc1cc(C)c2c(n1)oc1c(NC3CN(c4ncc(C(F)(F)F)cn4)C3)ncnc12 as the compound, how does the EC50 ([2]; cho) read?
A: The EC50 was “Not Active”.

Q: Which %max [1, 6] does the source give for Cc1cc(C)c2c(n1)sc1c(NC3CCCC3)nccc12 here?
A: The %max was 71%.

Q: With Cc1cc(C)c2c(n1)sc1c(C3CCN(C(=O)C4CC4)CC3)ncnc12 as the compound, how does the %max [1, 6] read?
A: The %max was 62%.

Reference: ChEMBL document CHEMBL5029174, “Discovery of structurally distinct tricyclic M4 positive allosteric modulator (PAM) chemotypes - Part 2” (Bioorg Med Chem Lett, 2021)
